Source: publication PMC6474823 (Molecular cell, 2019)

Key:
[1] = test system: kinases in lysates of HEK293T cells expressing Hck^FLAG V284C; assay: Kinobead kinome profiling of CystIMATIK probes; format: binding, human; conditions: 10 μM probe vs DMSO, ~220 kinases enriched
[2] = biological target: Src^3D V284C (Homo sapiens, UniProt P12931, V284C); assay: Inhibitor IC50 determination, fluorescent SFK peptide kinase assay; format: biochemical; conditions: 1 mM ATP
Summary of the method: (§1)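 Kinase concentrations were set in the linear range by prior titration: Src3D WT or V284C at 7.5 nM, Hck3D WT or V284C at 5 nM. Kinase was incubated 30 min with test compound (30 μM top, 3-fold serial dilutions, 10 points) and 1 mM ATP in HEPES pH 7.5 buffer with MgCl2, EGTA, BSA, vanadate and BME. Then 20 μM pyrene-labelled SFK peptide was added for 2 h. Fluorescence was read at ex 344/em 405 nm, in triplicate.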

[3] = biological target: Src^3D WT (Homo sapiens, UniProt P12931); assay: as above; format: biochemical; conditions: 1 mM ATP
Summary of the method: as §1

[4] = biological target: Hck^3D WT (Homo sapiens, UniProt P08631); assay: as above; format: biochemical; conditions: 1 mM ATP
Sequence of Hck^3D WT (P08631 81-526): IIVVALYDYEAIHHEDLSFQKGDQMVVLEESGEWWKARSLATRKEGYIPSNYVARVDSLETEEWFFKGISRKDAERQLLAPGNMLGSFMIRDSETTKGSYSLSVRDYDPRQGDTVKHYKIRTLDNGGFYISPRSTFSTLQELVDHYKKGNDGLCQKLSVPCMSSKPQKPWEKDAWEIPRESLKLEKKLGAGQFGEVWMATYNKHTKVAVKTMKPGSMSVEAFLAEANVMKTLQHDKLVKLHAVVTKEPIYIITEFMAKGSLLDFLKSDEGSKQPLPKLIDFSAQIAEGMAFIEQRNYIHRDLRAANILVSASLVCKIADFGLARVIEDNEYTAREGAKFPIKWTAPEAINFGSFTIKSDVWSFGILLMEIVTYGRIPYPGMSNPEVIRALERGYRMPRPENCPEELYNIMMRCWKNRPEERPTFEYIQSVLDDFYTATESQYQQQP
Summary of the method: as §1

[5] = test system: Src^GFP V284C-expressing SYFs; assay: Membrane blebbing microscopy; format: cell-based, murine; conditions: for membrane blebbing: 15 min treatment, 3 μM 2 or 10 μM 3 (1, 3 or 10 μM 3 for dose dependence)
Summary of the method: (§2)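 SYF cells were seeded on glass slides at 2×10^4 and transfected 24 h later with turbofectin (3:1 μL:μg DNA). At 24 h post-transfection, cells were exposed to test compound for 15 min; where indicated, 10 μM ROCK inhibitor was given for 2 h beforehand. Cells were PBS-washed, fixed in 4% paraformaldehyde for 15 min, and stained with NucBlue and Alexa647-wheat-germ agglutinin for 15 min. The fraction of cells showing blebs was scored.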

[6] = biological target: Src^FLAG V284C (Homo sapiens, UniProt P12931, V284C); assay: SH3 domain pulldown assay with inhibitor-treated cells; format: cell-based; conditions: HEK293 cells treated with 10 μM probe for 2 h; immobilized SH3 domain ligand
Summary of the method: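 HEK293T cells expressing SrcFLAG V284C were treated with 10 μM test compound for 2 h. They were then PBS-washed and lysed for 20 min on ice in modified RIPA (pH 7.8, 1% IGEPAL, protease/phosphatase inhibitors, 10 μM compound). Lysates were cleared at 17,000x g, 4 °C, then incubated with SNAP-immobilized SH3 ligand resin, rotating at room temperature for 1 h. Retained Src was quantified by anti-FLAG blotting, n=3.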

[7] = test system: SYFs expressing Src^GFP WT; assay: Membrane blebbing microscopy; format: cell-based, murine; conditions: 10 μM 3, 15 min; Src^GFP WT resistant to probes
[8] = test system: Src^GFP G2A/V284C-expressing SYFs; assay: Membrane blebbing microscopy; format: cell-based, murine; conditions: 10 μM 3, 15 min; non-myristoylatable Src
Summary of the method: as §2

[9] = test system: Fyn^myr V284C-expressing SYFs; assay: Membrane blebbing microscopy; format: cell-based, murine; conditions: 10 μM 3, 15 min
Summary of the method: as §2

[10] = biological target: Src^FL K445C (Homo sapiens, UniProt P12931, K445C); assay: Isotope-coded maleimide labeling and mass spectrometry; conditions: 5 μM inhibitor
Summary of the method: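 Purified SrcFL K445C was diluted to 800 nM in HEPES pH 7.6 buffer with 5% glycerol and 0.02% DDM. It was incubated with 5 μM test compound at 25 °C for 30 min, then labelled with 1 mM heavy or light N-ethyl maleimide at 25 °C for 30 min. The reaction was quenched with 10 mM DTT. Heavy and light reactions were mixed, and protein was precipitated with deoxycholate/TCA on ice before mass spectrometry.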

| Compound | kinases depleted from Kinobead matrix (selectivity) [1] | inhibition of Src V284C (IC50, Figure 4C) [2] | inhibition of WT Src (IC50, Figure 4C) [3] | inhibition of WT Hck (IC50, Figure 4C) [4] | membrane blebbing after pre-treatment with 2 prior to addition of 3 ([5]; 3 μM 2 for 15 min, then 10 μM 3 for 15 min) | membrane blebbing [5] | SH3 domain accessibility (retained Src in SH3 pulldown) [6] | membrane blebbing [7] | membrane blebbing [8] | membrane blebbing [9] | maleimide labeling of control cysteine residue, 6 complex vs 5 complex ([10]; control peptide) | K445C maleimide labeling, open (6) compared to closed (5) conformation ([10]; αF peptide, ratio 6 complex vs 5 complex) |
| --- | --- | --- | --- | --- | --- | --- | --- | --- | --- | --- | --- | --- |
| COCCn1c(/C=C(/C#N)C(=O)NC(C)C)c(-c2ccc(Cl)cc2)c2c(N)ncnc21 [compound 1, (E)- & (Z)-3-(4-Amino-5-(4-chlorophenyl)-7-(2-methoxyethyl)-7H-pyrrolo[2,3-d]pyrimidin-6-yl)-2-cyano-N-isopropylacrylamide] | Hck^FLAG V284C was the only kinase among the ~220 enriched that was depleted | potently inhibited | insensitive | insensitive |  |  |  |  |  |  |  |  |
| COCCn1c(/C=C(/C#N)C(=O)NC(C)C)c(-c2ccc(Oc3ccccc3)cc2)c2c(N)ncnc21 [compound 2, (E)- & (Z)-3-(4-Amino-7-(2-methoxyethyl)-5-(4-phenoxyphenyl)-7H-pyrrolo[2,3-d]pyrimidin-6-yl)-2-cyano-N-isopropylacrylamide] | Hck^FLAG V284C was the only kinase among the ~220 enriched that was depleted | potently inhibited | minimal inhibition | minimal inhibition | levels of blebbing comparable to cells treated with DMSO or 2 alone | minimally affected | minimal pulldown |  |  |  |  |  |
| CNC(=O)C(C#N)=Cc1c(C#Cc2cc(NC(=O)c3cccc(C(F)(F)F)c3)ccc2C)c2cncnc2n1CCOC [compound 3, (E)- and (Z)-N-(3-((6-(2-cyano-3-(methylamino)-3-oxoprop-1-en-1-yl)-7-(2-methoxyethyl)-7H-pyrrolo[2,3-d]pyrimidin-5-yl)ethynyl)-4-methylphenyl)-3-(trifluoromethyl)benzamide] |  | potently inhibited | minimal inhibition | minimal inhibition |  | induction of blebbing | greatly increased | did not significantly increase membrane blebs | did not produce blebbing | marked increase in blebbing |  |  |
| Cc1ccc(NC(=O)c2cccc(C(F)(F)F)c2)cc1C#Cc1nn(C2CCCC2)c2ncnc(N)c12 [compound 6, N-(3-((4-amino-1-cyclopentyl-1H-pyrazolo[3,4-d]pyrimidin-3-yl)ethynyl)-4-methylphenyl)-3-(trifluoromethyl)benzamide] |  |  |  |  |  |  |  |  |  |  | no change in labeling | ~ 5 fold |
